Active and inactive are the calls of the source. No cut-off for these calls is given here.

Data set [1] has as its system Cricetinae gen. sp. Description: Evaluated for its ability to reduce liver cholesterol esters(LCE) in cholesterol-fed hamsters. The data set is classed as functional, Cricetulus griseus. In short, it runs like this: (§1)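 Hamsters were fed a 0.5% cholesterol diet for 7 days with once-daily oral gavage dosing in 0.2 mL corn oil. Controls got the same diet and vehicle without drug. Livers were collected on day 7 and neutral lipids extracted. Cholesteryl ester content was measured by HPLC. Results are given as percent change in hepatic cholesteryl ester versus cholesterol-fed controls, or as ED50 in mg/kg/day.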

Data set [2] relates to Cricetinae gen. sp. The conditions noted are these: Cricetulus griseus; Liver; 10 mg/kg.
For data set [3], the system named is Cricetinae gen. sp. The data set is described as follows: The compound was evaluated for percent reduction of liver cholesterol esters(LCE) in cholesterol-fed hamsters at 3 mg/kg/day. It counts as functional, Cricetulus griseus. The procedure, abridged: as §1
The subject of data set [4] is Cricetinae gen. sp. The data set is described as follows: The compound was evaluated for percent reduction of liver cholesterol esters(LCE) in cholesterol-fed hamsters at 10 mg/Kg/day. The data set is classed as functional, Cricetulus griseus. In short, it runs like this:
as §1

For data set [5], the system named is Cricetinae gen. sp. Description: The compound was evaluated for percent reduction of liver cholesterol esters(LCE) in cholesterol-fed hamsters at 2.5 mg/Kg/day. It counts as functional, Cricetulus griseus. In short, it runs like this: as §1
Data set [6] in a line: The pharmacokinetics property percent negation of rise in liver cholesterol esters relative to control-fed 0.5% cholesterol for 7 days, At a dose of 0.3 mg/kg/day. The data set is classed as ADME, organism-based. To be noted: in vivo, 168 h. The procedure, abridged:
as §1

A short description of data set [7]: Percent negation of rise in total serum cholesterol relative to control-fed 0.5% cholesterol for 7 days, at a dose of 0.03 mg/kg/day. The data set is classed as ADME, organism-based. To be noted: in vivo, 168 h. The procedure, abridged: (§2)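 Serum total cholesterol was measured in hamsters given 0.5% dietary cholesterol for 7 days with daily oral gavage dosing (0.2 mL corn oil vehicle). Controls were cholesterol-fed animals receiving vehicle without drug. Results are expressed as percent negation of the diet-induced rise in serum total cholesterol relative to these controls.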

A short description of data set [8]: The pharmacokinetics property percent negation of rise in liver cholesterol esters relative to control-fed 0.5% cholesterol for 7 days, At a dose of 1 mg/kg/day. To be noted: in vivo, 168 h. It counts as ADME, organism-based. The procedure, abridged: as §1
The nature of data set [9]: Percent negation of rise in total serum cholesterol relative to control-fed 0.5% cholesterol for 7 days, At a dose of 0.1 mg/kg/day. The data set is classed as ADME, organism-based. The conditions noted are these: in vivo, 168 h. The procedure, abridged:
as §2

Data set [10] can be described thus: The pharmacokinetics property percent negation of rise in liver cholesterol esters relative to control-fed 0.5% cholesterol for 7 days, At a dose of 3 mg/kg/day. It counts as ADME, organism-based. The conditions noted are these: in vivo, 168 h. In short, it runs like this:
as §1

The nature of data set [11]: The pharmacokinetics property percent negation of rise in liver cholesterol esters relative to control-fed 0.5% cholesterol for 7 days, At a dose of 0.1 mg/kg/day. It counts as ADME, organism-based. The conditions noted are these: in vivo, 168 h. In short, it runs like this:
as §1

A short description of data set [12]: The pharmacokinetics property percent negation of rise in liver cholesterol esters relative to control-fed 0.5% cholesterol for 7 days, At a dose of 0.03 mg/kg/day. The data set is classed as ADME, organism-based. To be noted: in vivo, 168 h. In short, it runs like this: as §1
Data set [13] in a line: Percent negation of rise in total serum cholesterol relative to control-fed 0.5% cholesterol for 7 days, At a dose of 0.3 mg/kg/day. The data set is classed as ADME, organism-based. The conditions noted are these: in vivo, 168 h. The procedure, abridged:
as §2

Data set [14] can be described thus: Percent negation of rise in total serum cholesterol relative to control-fed 0.5% cholesterol for 7 days, At a dose of 3 mg/kg/day. It counts as ADME, organism-based. The conditions noted are these: in vivo, 168 h. In short, it runs like this:
as §2

Data set [15] in a line: Percent negation of rise in total serum cholesterol relative to control-fed 0.5% cholesterol for 7 days, At a dose of 1 mg/kg/day. To be noted: in vivo, 168 h. The data set is classed as ADME, organism-based. In short, it runs like this: as §2
A short description of data set [16]: The pharmacokinetics property percent negation of rise in liver cholesterol esters relative to control-fed 0.5% cholesterol for 7 days, At a dose of 0.3 mg/kg/day; percent reduction was not statistically significant. The data set is classed as ADME, organism-based. The conditions noted are these: in vivo, 168 h. The procedure, abridged: as §1
Data set [17] is described as follows: Percent negation of rise in total serum cholesterol relative to control-fed 0.5% cholesterol for 7 days, At a dose of 1 mg/kg/day; percent reduction was not statistically significant. The data set is classed as ADME, organism-based. To be noted: in vivo, 168 h. In short, it runs like this:
as §2

A short description of data set [18]: Percent negation of rise in total serum cholesterol relative to control-fed 0.5% cholesterol for 7 days, At a dose of 0.3 mg/kg/day; percent reduction was not statistically significant. To be noted: in vivo, 168 h. It counts as ADME, organism-based. In short, it runs like this: as §2
For data set [19], the system named is Cricetinae gen. sp. The data set is described as follows: The compound was evaluated for its ability to reduce liver cholesterol esters(LCE) in cholesterol-fed hamsters; NE=no effect at 100 mg/kg. The data set is classed as functional, organism-based. The arrangement: dose 100 mg/kg. The conditions noted are these: Cricetulus griseus. In short, it runs like this:
as §1

The ED50 is the dose at which the effect has come halfway, by size or by number of responders. For `COc1ccc(N2C(=O)[C@H](CCCc3ccccc3)[C@H]2c2ccc(O)cc2)cc1`, the ED50 in data set [1] was 5 mg/kg/day.

The compound `COc1ccc([C@@H]2[C@@H](CCC(=O)c3ccccc3)C(=O)N2c2ccc(OC)cc2)cc1` displayed an ED50 in data set [1] of 2 mg/kg/day.

`COc1ccc(N2C(=O)[C@H](CC[C@@H](O)c3ccccc3)[C@H]2c2ccc(O)cc2)cc1`: the ED50 in data set [1] came to 3 mg/kg/day.

For `CC[C@H](C)C(=O)O[C@H]1C[C@@H](C)C=C2C=C[C@H](C)[C@H](CC[C@@H]3C[C@@H](O)CC(=O)O3)[C@H]21`, the ED50 result in data set [2] was “No effect”.

The compound `CC(=O)Oc1ccc([C@@H]2[C@@H](CC[C@H](OC(C)=O)c3ccc(F)cc3)C(=O)N2c2ccc(F)cc2)cc1` had an ED50 in data set [1] of 0.06 mg/kg/day.

Regarding `CC1CC[C@@]2(OC1)O[C@H]1C[C@H]3[C@@H]4CC[C@H]5C[C@@H](O[C@@H]6O[C@@H](CO)[C@@H](O[C@@H]7O[C@@H](COC(=O)Nc8ccccc8F)[C@@H](OC(=O)Nc8ccccc8F)[C@H](O)[C@@H]7O)[C@H](O)[C@@H]6O)CC[C@]5(C)[C@H]4CC(=O)[C@]3(C)[C@H]1[C@@H]2C` (some centres not stated), the ED50 in data set [1] was found to be 0.07 mg/kg/day.

Regarding `COc1ccc([C@@H]2[C@@H](CCCc3ccc(F)cc3)C(=O)N2c2ccc(F)cc2)cc1`, it took a dose of 0.7 mg/kg/day to reach the 50% effect level in [1] (ED50).

Turning to `O=C(CC[C@H]1C(=O)N(c2ccc(F)cc2)[C@@H]1c1ccc(OCc2ccccc2)cc1)c1ccc(F)cc1`, in [3], the Reduction was -96%.

In data set [1], `CC(=O)Oc1ccc([C@@H]2[C@@H](CC[C@@H](OC(C)=O)c3ccc(F)cc3)C(=O)N2c2ccc(F)cc2)cc1` showed an ED50 of 1.5 mg/kg/day.

For `O=C1[C@H](C/C=C/c2ccc(F)cc2)[C@@H](c2ccc(O)cc2)N1c1ccc(F)cc1`, the ED50 in data set [1] worked out at 2.5 mg/kg/day.

For the compound `O=C1[C@H](CCCc2ccccc2)[C@@H](c2ccc(O)cc2)N1c1ccc(O)cc1`, in data set [4], the Reduction was -68%.

For `CCC(CC(CC)c1ccc(C[N+](C)(C)C)cc1)c1ccccc1.[Cl-]` (configuration not stated), the “% reduction” value in [5] is on record as -96.

For `COc1ccc([C@@H]2[C@@H](CCCc3ccccc3)C(=O)N2c2ccc(O)cc2)cc1`, the Reduction in [4] is listed as -78%.

As to `COc1ccc(N2C(=O)[C@H](CC[C@H](O)c3ccccc3)[C@H]2c2ccc(O)cc2)cc1`, in data set [1], the ED50 turned out to be 0.3 mg/kg/day.

`COc1ccc([C@@H]2[C@@H](CC[C@@H](O)c3ccccc3)C(=O)N2c2ccc(OC)cc2)cc1` gave a 50% effective dose (ED50) in data set [1] of 5 mg/kg/day.

For `COc1ccc(N2C(=O)[C@H](CCCc3ccc(O)cc3)[C@H]2c2ccc(O)cc2)cc1`, in data set [4], the Reduction was -64%.

In the case of `O=C(CC[C@H]1C(=O)N(c2ccc(F)cc2)[C@@H]1c1ccc(O)cc1)c1ccc(F)cc1`, in [1], the ED50 amounted to 0.3 mg/kg/day.

`COc1ccc([C@@H]2[C@@H](CCCc3ccc(O)cc3)C(=O)N2c2ccc(OC)cc2)cc1`: the Reduction in data set [4] is given as -16%.

In the case of `O=C1[C@H](CC[C@H](O)c2ccc(F)cc2)[C@@H](c2ccc(O)cc2)N1c1ccc(F)cc1` [EZETIMIBE], the Negation in [6] was -96%; in [7] it was -23%; in data set [8] it was -100%; in [9], -37%; in [10] it was -100%; in [11], -87%. Further, the Negation is -39% in [12], -72% in data set [13], -100% in [14] and -100% in data set [15]. Moreover, the ED50 in data set [1] is 0.04 mg/kg/day.

On to `O=C1[C@H](CCCc2ccc(F)cc2)[C@@H](c2ccc(O)cc2)N1c1ccc(F)cc1`, for which, in data set [1], the 50% effect level (ED50) was put at a dose of 2 mg/kg/day.

With `O=C1[C@H](CC[C@H](O)c2ccc(F)cc2)[C@@H](c2ccc(OCc3ccccc3)cc2)N1c1ccc(F)cc1`, in [1], the ED50 is 0.1 mg/kg/day.

For `O=C1[C@H](CC[C@@H](O)c2ccc(F)cc2)[C@@H](c2ccc(O)cc2)N1c1ccc(F)cc1`, in data set [1], the ED50 turned out to be 0.8 mg/kg/day.

In data set [1], `COc1ccc(N2C(=O)[C@H](CCC(=O)c3ccccc3)[C@H]2c2ccc(O)cc2)cc1` returned an ED50 of 3 mg/kg/day.

Turning to `COc1ccc([C@@H]2[C@@H](CCCc3ccccc3)C(=O)N2c2ccc(OC)cc2)cc1` [SCH-48461], the Negation result in data set [16] is on record as “Not Active”; in [17], “Not Active”; in data set [18], “Not Active”; in data set [10] it was -68%; in [14] it was -76%. In [1], this compound showed a median effective dose (ED50) of 2.2 mg/kg/day.

Turning to `CC1CC[C@@]2(OC1)O[C@H]1C[C@H]3[C@@H]4CC[C@H]5C[C@@H](O[C@@H]6O[C@@H](CO)[C@@H](O[C@@H]7O[C@@H](COC(=O)Nc8ccccc8F)[C@@H](OC(=O)Nc8ccccc8F)[C@H](O)[C@@H]7O)[C@H](O)[C@@H]6O)CC[C@]5(C)[C@H]4C(=O)C[C@]3(C)[C@H]1[C@@H]2C` (some centres not stated), in data set [1], the ED50 stood at 0.025 mg/kg/day.

For the compound `Cc1ccc(C)c(OCCCC(C)(C)C(=O)O)c1`, the ED50 result in data set [19] is “inactive”.

In the case of `COc1ccc([C@@H]2[C@@H](CC[C@H](O)c3ccccc3)C(=O)N2c2ccc(OC)cc2)cc1`, in [1], the 50% effect level (ED50) was put at a dose of 0.9 mg/kg/day.
